Data taken from ChEMBL document CHEMBL1147606, “Synthesis and cytotoxicity of hydrophobic esters of podophyllotoxins” (Bioorg Med Chem Lett, 2004).
pIC50: −log10 of the molar value.

What was measured:
Type in all cases: functional, cell-based
[1] = system: SK-MEL-28; assay: In vitro cytotoxicity against MEL-28 (human malign melanoma) neoplastic cell line
Summary of the method: (§1)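 In vitro assay adapted from Bergeron's method. P-388 was grown as a suspension culture of a mouse lymphoid neoplasm. A-549, HT-29 and MEL-28 were grown as monolayer cultures. Dose–response curves were constructed, and IC50 values (nM) were calculated from them.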

[2] = system: HT-29; assay: In vitro cytotoxicity against the HT-29 (human colon carcinoma) neoplastic cell line; summary of the method: as §1
[3] = system: P388; assay: In vitro cytotoxicity against the P-388 (from DBA/2 mouse) neoplastic cell line; summary of the method: as §1
[4] = system: A549; assay: In vitro cytotoxicity against the A-549 (human lung carcinoma) neoplastic cell line

| SMILES | pIC50 ([1]; Homo sapiens, SK-MEL-28) | pIC50 ([2]; Homo sapiens, HT-29) | pIC50 ([3]; Mus musculus, P388) | pIC50 ([4]; Homo sapiens, A549) | pIC50 ([1]; sk-mel-28) | pIC50 ([2]; ht-29) | pIC50 ([3]; p388) | pIC50 ([4]; a549) |
| --- | --- | --- | --- | --- | --- | --- | --- | --- |
| C=CC(=O)O[C@H]1c2cc3c(cc2[C@@H](c2cc(OC)c(OC)c(OC)c2)[C@@H]2C(=O)OC[C@@H]21)OCO3 | 7.28 | 7.26 | 7.26 | 7.28 |  |  |  |  |
| COc1cc([C@@H]2c3cc4c(cc3[C@@H](O)[C@H]3COC(=O)[C@H]23)OCO4)cc(OC)c1OC [EPIPODOPHYLLOTOXIN] |  | 5.22 | 5.22 | 5.22 |  |  |  |  |
| C=CC(=O)O[C@@H]1c2cc3c(cc2[C@@H](c2cc(OC)c(OC)c(OC)c2)[C@H]2C(=O)OC[C@@H]21)OCO3 | 6.67 | 6.67 | 6.67 | 6.67 |  |  |  |  |
| COc1cc([C@@H]2c3cc4c(cc3[C@H](O)[C@H]3COC(=O)[C@@H]23)OCO4)cc(OC)c1OC [AXL-1717] |  | 7.22 | 7.22 | 7.22 |  |  |  |  |
| COc1cc([C@@H]2c3cc4c(cc3[C@@H](OC(=O)/C=C/c3ccccc3)[C@H]3COC(=O)[C@H]23)OCO4)cc(OC)c1OC | 6.74 | 6.74 | 6.74 | 6.74 |  |  |  |  |
| C=CC(=O)O[C@@H]1c2cc3c(cc2[C@@H](c2cc(OC)c(OC)c(OC)c2)[C@@H]2C(=O)OC[C@@H]21)OCO3 | 7.68 | 7.68 | 7.68 | 7.68 |  |  |  |  |
| COc1cc([C@@H]2c3cc4c(cc3[C@H](OC(=O)/C=C/c3ccccc3)[C@H]3COC(=O)[C@H]23)OCO4)cc(OC)c1OC | 5.04 | 5.04 | 5.34 | 5.04 |  |  |  |  |
| COc1cc([C@@H]2c3cc4c(cc3[C@@H](OC(=O)c3ccccc3)[C@H]3COC(=O)[C@H]23)OCO4)cc(OC)c1OC | 7.32 | 7.32 | 7.62 | 7.32 |  |  |  |  |
| COc1cc([C@@H]2c3cc4c(cc3[C@H](O)[C@H]3COC(=O)[C@H]23)OCO4)cc(OC)c1OC [PODOFILOX] |  | 5.54 | 5.54 | 5.54 |  |  |  |  |
| COc1cc([C@@H]2c3cc4c(cc3[C@H](OC(=O)Cc3ccccc3)[C@H]3COC(=O)[C@H]23)OCO4)cc(OC)c1OC | 6.73 | 6.73 | 6.73 | 6.73 |  |  |  |  |
| COc1cc([C@@H]2c3cc4c(cc3[C@H](OC(=O)C3CC5C=CC3C5)[C@H]3COC(=O)[C@@H]23)OCO4)cc(OC)c1OC (some centres undefined) | 7.72 | 7.72 | 7.72 | 7.72 |  |  |  |  |
| COc1cc([C@@H]2c3cc4c(cc3[C@@H](OC(=O)C3CC5C=CC3C5)[C@H]3COC(=O)[C@H]23)OCO4)cc(OC)c1OC (some centres undefined) | 5.95 | 5.95 | 5.95 | 5.95 |  |  |  |  |
| COc1cc([C@@H]2c3cc4c(cc3[C@@H](OC(=O)Cc3ccccc3)[C@H]3COC(=O)[C@H]23)OCO4)cc(OC)c1OC | 7.03 | 7.03 | 7.33 | 7.03 |  |  |  |  |
| COc1cc([C@@H]2c3cc4c(cc3[C@@H](O)[C@H]3COC(=O)[C@@H]23)OCO4)cc(OC)c1OC |  | 7.62 | 7.92 | 7.92 |  |  |  |  |
| C=CC(=O)O[C@H]1c2cc3c(cc2[C@@H](c2cc(OC)c(OC)c(OC)c2)[C@H]2C(=O)OC[C@@H]21)OCO3 | 6.67 | 6.67 | 6.67 | 6.67 |  |  |  |  |
| COc1cc([C@@H]2c3cc4c(cc3[C@@H](O[C@@H]3O[C@@H]5CO[C@@H](C)O[C@H]5[C@H](O)[C@H]3O)[C@H]3COC(=O)[C@H]23)OCO4)cc(OC)c1O [ETOPOSIDE] | 6.07 | 5.77 | 6.77 |  |  |  |  |  |
| CCCCCCC(=O)O[C@@H]1c2cc3c(cc2[C@@H](c2cc(OC)c(OC)c(OC)c2)[C@H]2C(=O)OC[C@@H]21)OCO3 | 6.72 | 6.72 | 6.72 | 6.72 |  |  |  |  |
| COc1cc([C@@H]2c3cc4c(cc3[C@H](OC(=O)C3CC5C=CC3C5)[C@H]3COC(=O)[C@H]23)OCO4)cc(OC)c1OC (some centres undefined) |  |  |  |  | 6.33 | 6.33 | 6.33 | 6.33 |
| COc1cc([C@@H]2c3cc4c(cc3C(OC(=O)C3CC5C=CC3C5)[C@H]3COC(=O)C23)OCO4)cc(OC)c1OC (single isomer, unassigned) |  |  |  |  | 8.40 | 8.40 | 8.30 | 8.40 |
| COc1cc([C@@H]2c3cc4c(cc3[C@@H](OC(=O)CC3CC5CCC3C5)[C@H]3COC(=O)[C@H]23)OCO4)cc(OC)c1OC (some centres undefined) | 6.34 | 6.34 | 6.34 | 6.34 |  |  |  |  |
| COc1cc([C@@H]2c3cc4c(cc3[C@H](OC(=O)c3ccccc3)[C@H]3COC(=O)[C@H]23)OCO4)cc(OC)c1OC | 5.71 | 5.71 | 5.71 | 5.71 |  |  |  |  |
